From ChEMBL document CHEMBL3243993, “Cardenolide analogues. 4. (20R)- and (20S)-Cardanolides: on the roles of the 20(22)-ene and 14beta-hydroxyl in genin activity” (J Med Chem, 1979)

Experiments:
[1] = Inhibition of rat brain (Na+,K+)ATPase in presence of appropriate Mg2+ and Na+; conditions: read-out: I50
[2] = Inhibition of rat brain (Na+,K+)ATPase incubated for 10 mins followed by Kcl added in presence of appropriate Mg2+ and Na+; conditions: read-out: I50
Method in brief: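 Steroids added in ethanol to the (Na+,K+)ATPase tubes, at most 20 μL ethanol per tube. After 10 min, KCl was added to start (Na+,K+)ATPase activity. Where a steroid was insoluble in the medium, no precise value could be obtained.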

[3] = Solubility of the compound in steroid medium; format: physicochemical
Method in brief: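 Observed in the (Na⁺,K⁺)ATPase assay medium. Steroids were added in ethanol to the enzyme tubes, at no more than 20 μL ethanol per tube. After 10 min, KCl was added to start (Na⁺,K⁺)ATPase activity.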

solubility [3]	SMILES	IC50 [1]	IC50 [2]
	C=C1C(=O)OC[C@@H]1[C@H]1CC[C@]2(O)[C@@H]3CC[C@@H]4C[C@@H](O)CC[C@]4(C)[C@H]3CC[C@]12C	70 µM	70 µM
	C[C@]12CC[C@H](O)C[C@H]1CC[C@@H]1[C@@H]2CC[C@]2(C)[C@@H]([C@H]3COC(=O)C3)CC[C@]12O	14 µM	12 µM
	C=C1C(=O)OC[C@@H]1[C@H]1CC=C2[C@@H]3CC[C@@H]4C[C@@H](O)CC[C@]4(C)[C@H]3CC[C@@]21C	30 µM	20 µM
Insoluble	C=C1C(=O)OC[C@H]1[C@H]1CC=C2[C@@H]3CC[C@@H]4C[C@@H](O)CC[C@]4(C)[C@H]3CC[C@@]21C	100 µM	100 µM
	C[C@]12CC[C@H](O)C[C@H]1CC[C@@H]1[C@@H]2CC[C@]2(C)[C@@H]([C@@H]3COC(=O)C3)CC[C@]12O	14 µM	11 µM
	C=C1C(=O)OC[C@H]1[C@H]1CC[C@]2(O)[C@@H]3CC[C@@H]4C[C@@H](O)CC[C@]4(C)[C@H]3CC[C@]12C	70 µM	60 µM
	C[C@]12CC[C@H](O)C[C@H]1CC[C@@H]1[C@@H]2CC[C@]2(C)[C@@H](C3=CC(=O)OC3)CC[C@]12O [DIGITOXIGENIN]	0.35 µM	0.35 µM
